Test results taken from ChEMBL document CHEMBL1157509, “Alpha-glucosidase inhibitor from Kothala-himbutu (Salacia reticulata WIGHT)” (J Nat Prod, 2008).
The source made the active and inactive calls. The calls are words filed in the database; no cut-off is given here.

Legend:
[1] = biological target: T1, Sucrase-isomaltase, intestinal (Rattus norvegicus, UniProt P23739); test: Inhibition of rat intestinal sucrase
Summary of the method: (§1)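 Crude enzyme from rat intestinal acetone powder in 0.1 M K3PO4 buffer (5 mM EDTA, pH 7). Substrates: maltose 25 mM (maltase), sucrose 100 mM (sucrase), isomaltose 25 mM (isomaltase). Sample added in DMSO. Incubated 30 min, then stopped with 2 M Tris-HCl. Released glucose measured by glucose oxidase. IC50 read graphically from percent inhibition versus log concentration.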

[2] = biological target: T2, Pancreatic alpha-amylase (Sus scrofa) (UniProt P00690); test: Inhibition of pig pancreas alpha amylase
T2 sequence (whole entry): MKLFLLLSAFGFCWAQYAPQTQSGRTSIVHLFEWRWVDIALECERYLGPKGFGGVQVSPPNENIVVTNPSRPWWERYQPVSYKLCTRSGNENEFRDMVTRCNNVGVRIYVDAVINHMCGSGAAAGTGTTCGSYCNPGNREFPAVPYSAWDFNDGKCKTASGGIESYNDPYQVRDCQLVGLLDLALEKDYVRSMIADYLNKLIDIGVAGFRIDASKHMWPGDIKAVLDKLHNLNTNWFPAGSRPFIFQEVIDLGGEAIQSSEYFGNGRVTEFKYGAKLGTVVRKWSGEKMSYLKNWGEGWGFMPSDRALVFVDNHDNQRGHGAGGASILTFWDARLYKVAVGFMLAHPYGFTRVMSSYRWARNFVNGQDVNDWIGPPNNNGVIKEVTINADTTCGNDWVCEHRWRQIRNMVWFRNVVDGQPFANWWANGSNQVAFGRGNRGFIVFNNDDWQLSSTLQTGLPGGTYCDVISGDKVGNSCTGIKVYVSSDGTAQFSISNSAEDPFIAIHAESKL

[3] = biological target: T1, Sucrase-isomaltase, intestinal; test: Inhibition of rat intestinal isomaltase; summary of the method: as §1

T1 sequence (P23739 1-1013 limits assumed): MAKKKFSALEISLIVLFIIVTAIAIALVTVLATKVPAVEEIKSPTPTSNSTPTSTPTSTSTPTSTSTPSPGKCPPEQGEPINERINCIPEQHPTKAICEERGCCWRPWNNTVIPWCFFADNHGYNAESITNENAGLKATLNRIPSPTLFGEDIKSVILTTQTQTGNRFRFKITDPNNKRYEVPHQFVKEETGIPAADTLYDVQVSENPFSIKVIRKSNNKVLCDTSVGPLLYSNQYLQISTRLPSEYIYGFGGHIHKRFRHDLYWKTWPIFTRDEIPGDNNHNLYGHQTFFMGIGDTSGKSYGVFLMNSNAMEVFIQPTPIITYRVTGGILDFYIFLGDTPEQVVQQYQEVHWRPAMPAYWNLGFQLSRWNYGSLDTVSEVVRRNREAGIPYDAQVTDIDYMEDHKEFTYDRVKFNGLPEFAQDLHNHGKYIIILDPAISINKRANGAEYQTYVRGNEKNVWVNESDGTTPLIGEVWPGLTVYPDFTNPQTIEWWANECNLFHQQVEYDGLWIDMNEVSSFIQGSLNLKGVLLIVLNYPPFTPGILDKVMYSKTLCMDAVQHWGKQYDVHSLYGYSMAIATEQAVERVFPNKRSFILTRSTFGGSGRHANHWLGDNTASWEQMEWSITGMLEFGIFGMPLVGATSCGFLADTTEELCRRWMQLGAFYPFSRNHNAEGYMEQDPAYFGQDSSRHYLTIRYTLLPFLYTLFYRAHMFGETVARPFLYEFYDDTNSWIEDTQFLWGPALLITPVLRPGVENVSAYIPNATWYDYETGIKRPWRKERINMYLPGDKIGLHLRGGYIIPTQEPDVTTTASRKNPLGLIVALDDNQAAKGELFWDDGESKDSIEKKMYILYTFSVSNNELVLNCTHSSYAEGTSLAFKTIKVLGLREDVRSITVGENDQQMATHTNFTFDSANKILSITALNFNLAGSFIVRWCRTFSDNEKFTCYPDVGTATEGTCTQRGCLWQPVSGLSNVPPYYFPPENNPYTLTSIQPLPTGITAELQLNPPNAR
T1 sequence (P23739 1014-1841 limits assumed): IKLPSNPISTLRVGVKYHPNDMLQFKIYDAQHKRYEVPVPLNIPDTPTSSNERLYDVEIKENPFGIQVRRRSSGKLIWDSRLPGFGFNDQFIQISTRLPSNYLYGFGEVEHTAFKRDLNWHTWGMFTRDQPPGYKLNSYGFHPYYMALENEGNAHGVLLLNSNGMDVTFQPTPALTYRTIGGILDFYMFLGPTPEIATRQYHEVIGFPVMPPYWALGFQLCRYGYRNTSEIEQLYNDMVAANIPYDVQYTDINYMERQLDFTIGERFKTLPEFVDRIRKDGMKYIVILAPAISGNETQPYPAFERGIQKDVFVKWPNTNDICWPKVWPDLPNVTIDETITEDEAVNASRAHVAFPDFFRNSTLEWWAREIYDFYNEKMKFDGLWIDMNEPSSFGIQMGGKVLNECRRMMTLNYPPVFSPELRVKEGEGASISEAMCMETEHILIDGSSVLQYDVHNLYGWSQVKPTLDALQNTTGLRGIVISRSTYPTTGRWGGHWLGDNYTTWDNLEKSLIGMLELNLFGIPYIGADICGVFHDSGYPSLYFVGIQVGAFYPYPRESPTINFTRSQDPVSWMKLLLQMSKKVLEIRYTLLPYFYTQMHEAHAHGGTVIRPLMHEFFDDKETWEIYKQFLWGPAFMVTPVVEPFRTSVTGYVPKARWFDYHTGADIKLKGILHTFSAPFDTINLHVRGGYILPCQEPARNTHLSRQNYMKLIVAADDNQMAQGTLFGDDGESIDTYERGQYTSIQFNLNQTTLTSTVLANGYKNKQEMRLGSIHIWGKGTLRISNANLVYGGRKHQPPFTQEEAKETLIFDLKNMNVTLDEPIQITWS

SMILES	IC50 [1]	Ki [1]	Activity [2]	IC50 [3]	Ki [3]
[O-][S+]1CC(O)C(O)C(O)CC(O)CC(O)C(O)C(O)C(O)C1 (stereo not drawn)	186 nM	52 nM	inactive	99 nM	420 nM
O=S(=O)([O-])O[C@@H]([C@H](O)[C@H](O)[C@@H](O)CO)[C@H](O)C[S+]1C[C@@H](O)[C@H](O)[C@H]1CO (stereo partly drawn) [KOTALANOL]	1370 nM	420 nM	–	4480 nM	4200 nM
O=S(=O)([O-])O[C@@H](CO)[C@H](O)C[S@+]1C[C@@H](O)[C@H](O)[C@H]1CO [SALACINOL]	2510 nM	200 nM	–	1770 nM	1100 nM
